pIC50: −log10 of the molar value. Activity calls are given as the source filed them. The rule behind the calls is not given here.
Tests used:
A549 = assay: Cytotoxicity against human A549 cells after 72 hrs by MTT assay; assay type: functional, cell-based; details: for pIC50: A549, 72 h
How it was run: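 A549 cells exposed 72 h to samples added in 10% DMSO after a 24 h pre-culture at 37 °C, 5% CO2. MTT (0.5 mg/mL) in DMEM for 1.5 h, formazan dissolved in DMSO, absorbance at 540 nm minus 620 nm. % inhibition relative to untreated control gives IC50; etoposide positive control; means with SD from triplicate experiments.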

KB = assay: Cytotoxicity against human KB cells after 72 hrs by MTT assay; assay type: functional, cell-based
How it was run: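 KB cells seeded at 3 × 10^3 cells/well in DMEM with 10% FBS, amphotericin B (0.5 µg/ml) and kanamycin sulfate (100 µg/mL), 37 °C, 5% CO2. After 24 h, samples in 10% DMSO added; incubated 72 h. MTT (0.5 mg/mL) added for 1.5 h, formazan dissolved in DMSO, absorbance at 540 nm minus 620 nm. % inhibition vs control; etoposide positive control; means with SD, triplicate.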

| SMILES | Activity (A549) | Activity (KB) | pIC50 (A549) | pIC50 (KB) |
| --- | --- | --- | --- | --- |
| CC(C)=CCC[C@@]1(C)C=Cc2c([C@@H]3CC(=O)c4c(cc(O)c(CC=C(C)C)c4O)O3)ccc(O)c2O1 | inactive | inactive | – | – |
| COc1cc([C@@H]2c3cc4c(cc3[C@@H](O[C@@H]3O[C@@H]5CO[C@@H](C)O[C@H]5[C@H](O)[C@H]3O)[C@H]3COC(=O)[C@H]23)OCO4)cc(OC)c1O [ETOPOSIDE] | – | – | 5.08 | 5.90 |
| CC(C)=CCC[C@@]1(C)CCc2c([C@@H]3CC(=O)c4c(cc(O)c(CC=C(C)C)c4O)O3)ccc(O)c2O1 | inactive | inactive | – | – |
| CC(C)=C/C=C/[C@]1(C)CCc2c([C@@H]3CC(=O)c4c(cc(O)c(CC=C(C)C)c4O)O3)ccc(O)c2O1 | inactive | inactive | – | – |
| CC(C)=CCC/C(C)=C/Cc1c([C@@H]2CC(=O)c3c(cc4c(c3O)C=CC(C)(C)O4)O2)ccc(O)c1O | inactive | inactive | – | – |
| CC(C)=CCC[C@]1(C)CCc2c([C@@H]3CC(=O)c4c(cc(O)c(CC=C(C)C)c4O)O3)ccc(O)c2O1 [MACAFLAVANONE G] | – | – | 4.87 | 4.91 |
| CC(C)=CCC/C(C)=C/Cc1c([C@@H]2CC(=O)c3c(cc4c(c3O)CCC(C)(C)O4)O2)ccc(O)c1O | inactive | inactive | – | – |
| CC(C)=C/C=C/[C@@]1(C)CCc2c([C@@H]3CC(=O)c4c(cc(O)c(CC=C(C)C)c4O)O3)ccc(O)c2O1 | inactive | inactive | – | – |

Source: ChEMBL document CHEMBL1154135, “Macaflavanones A-G, prenylated flavanones from the leaves of Macaranga tanarius” (J Nat Prod, 2008)
